ChEMBL document CHEMBL2346506, “Cytotoxicity and modulation of cancer-related signaling by (Z)- and (E)-3,4,3',5'-tetramethoxystilbene isolated from Eugenia rigida” (J Nat Prod, 2013)
pIC50: −log10 of the molar value. Activity calls are given as the source filed them. No cut-off for these calls is given here.

Assays:
HL-60 [1] = assay: Cytotoxicity against human HL60 cells assessed as growth inhibition measured after 48 hrs by XTT assay; assay type: functional, cell-based; conditions: HL-60, 48 h
[2] = Inhibition of Wnt signaling pathway in human HeLa cells assessed as measured as lowest concentration required 50 to 60 % inhibition of Wnt3a induced luciferase treated 30 mins before induction; assay type: cell-based
Summary of the method: (§1)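 Reporter assay in cells transfected with pathway luciferase plasmids. Cells plated at 0.015 × 10⁶ per well in 10% FBS, switched after 24 h to DMEM with 1% FBS, then transfected. 24 h after transfection, compound (final 40, 60, 80 or 100 μM) was added, followed 30 min later by inducer (IL-6, TGF-β, wnt3a or PMA). Luciferase was read 4 or 6 h after induction (6 h for Notch, Wnt, Hedgehog). Value is the IC50 or the lowest concentration giving maximal 50–60% inhibition; two independent experiments.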

[3] = Inhibition of NFkappaB signaling pathway in human HeLa cells assessed as inhibition of PMA induced luciferase at 100 uM treated 30 mins before induction; assay type: cell-based; summary of the method: as §1
[4] = target: Myc proto-oncogene protein (Homo sapiens) (UniProt P01106); assay: Inhibition of Myc signaling pathway in human HeLa cells assessed as inhibition of PMA induced luciferase at 100 uM treated 30 mins before induction; assay type: cell-based; summary of the method: as §1
HeLa [5] = assay: Inhibition of smad3/4 signaling pathway in human HeLa cells assessed as measured as lowest concentration required 50 to 60 % inhibition of TGF-beta induced luciferase treated 30 mins before induction; assay type: functional; summary of the method: as §1
[6] = target: T1, Nitric oxide synthase, inducible (Mus musculus) (UniProt P29477); assay: Inhibition of iNOS in LPS-induced mouse RAW264.7 cells assessed as inhibition of […] up to 33.3 uM measured after 24 hrs; assay type: cell-based
T1 sequence (whole entry): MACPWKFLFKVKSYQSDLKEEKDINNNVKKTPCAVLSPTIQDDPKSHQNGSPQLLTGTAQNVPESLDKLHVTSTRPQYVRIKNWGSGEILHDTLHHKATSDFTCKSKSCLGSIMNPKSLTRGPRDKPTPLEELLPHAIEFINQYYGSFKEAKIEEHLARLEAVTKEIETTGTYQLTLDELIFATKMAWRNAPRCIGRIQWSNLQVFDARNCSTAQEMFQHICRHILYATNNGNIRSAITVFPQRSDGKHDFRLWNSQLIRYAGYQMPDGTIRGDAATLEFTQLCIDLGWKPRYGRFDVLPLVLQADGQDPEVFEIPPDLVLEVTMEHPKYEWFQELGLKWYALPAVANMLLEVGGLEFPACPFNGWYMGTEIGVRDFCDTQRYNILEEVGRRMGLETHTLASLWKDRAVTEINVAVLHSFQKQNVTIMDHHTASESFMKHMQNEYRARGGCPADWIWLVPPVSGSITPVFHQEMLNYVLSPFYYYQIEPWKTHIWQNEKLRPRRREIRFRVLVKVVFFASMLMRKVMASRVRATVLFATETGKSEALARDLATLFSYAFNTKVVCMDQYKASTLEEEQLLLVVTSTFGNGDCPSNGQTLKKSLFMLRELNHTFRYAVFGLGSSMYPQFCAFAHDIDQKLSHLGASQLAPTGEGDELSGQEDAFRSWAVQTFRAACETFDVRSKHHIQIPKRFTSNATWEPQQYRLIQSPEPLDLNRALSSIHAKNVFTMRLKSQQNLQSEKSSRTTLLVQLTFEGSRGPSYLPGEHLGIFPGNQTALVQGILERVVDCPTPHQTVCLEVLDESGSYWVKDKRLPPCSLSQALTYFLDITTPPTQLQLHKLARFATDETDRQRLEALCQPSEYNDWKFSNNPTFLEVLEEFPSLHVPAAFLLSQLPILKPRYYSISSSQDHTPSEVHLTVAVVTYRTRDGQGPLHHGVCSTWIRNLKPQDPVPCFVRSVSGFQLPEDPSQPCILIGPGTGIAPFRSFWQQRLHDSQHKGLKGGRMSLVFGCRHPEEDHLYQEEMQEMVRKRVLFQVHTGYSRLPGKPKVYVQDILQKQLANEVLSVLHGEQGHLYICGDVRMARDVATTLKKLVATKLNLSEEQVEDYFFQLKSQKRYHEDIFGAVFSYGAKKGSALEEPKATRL
Summary of the method: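 RAW 264.7 macrophages seeded at 50 000 per well and grown 24 h. Compound added 30 min before LPS (5 μg/mL), then cells incubated a further 24 h. Nitrite in the supernatant measured with Griess reagent relative to vehicle control. Parthenolide served as positive control; cytotoxicity checked in parallel.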

HeLa [7] = assay: Inhibition of Stat3 signaling pathway in human HeLa cells assessed as inhibition of IL-6 induced luciferase at 100 uM treated 30 mins before induction; assay type: functional; summary of the method: as §1
LLC-PK1 = assay: Cytotoxicity against pig LLC-PK1 cells assessed as growth inhibition measured at 100 uM after 48 hrs by […] assay; assay type: cell-based, Sus scrofa; conditions: llc-pk1, 48 h
[8] = Inhibition of Ets signaling pathway in human HeLa cells assessed as inhibition of PMA induced luciferase at 100 uM treated 30 mins before induction; assay type: cell-based; summary of the method: as §1
[9] = Inhibition of AP1 signaling pathway in human HeLa cells assessed as inhibition of PMA induced luciferase treated 30 mins before induction; assay type: cell-based; summary of the method: as §1
HeLa [10] = assay: Inhibition of smad3/4 signaling pathway in human HeLa cells assessed as inhibition of TGF-beta induced luciferase treated 30 mins before induction; assay type: functional, cell-based; summary of the method: as §1
SK-OV-3 = assay: Cytotoxicity against human SKOV3 cells assessed as growth inhibition measured at 100 uM after 48 hrs by […] assay; assay type: functional, cell-based
[11] = Inhibition of AP1 signaling pathway in human HeLa cells assessed as measured as lowest concentration required 50 to 60 % inhibition of PMA induced luciferase treated 30 mins before induction; assay type: cell-based; summary of the method: as §1
BT-549 = assay: Cytotoxicity against human BT549 cells assessed as growth inhibition measured at 100 uM after 48 hrs by Neutral Red dye assay
Vero = assay: Cytotoxicity against african green monkey Vero cells assessed as growth inhibition measured at 100 uM after 48 hrs by […] assay; assay type: cell-based; conditions: chlorocebus sabaeus
[12] = Inhibition of Notch signaling pathway in human HeLa cells assessed as inhibition of PMA induced luciferase at 100 uM treated 30 mins before induction; assay type: cell-based; summary of the method: as §1
HeLa [13] = assay: Cytotoxicity against human HeLa cells assessed as growth inhibition measured after 48 hrs by Neutral Red dye assay
HL-60 [14] = assay: Inhibition of PMA induced ROS generation in human HL60 cells assessed as inhibition of ROA mediated oxidation of DCFH; assay type: functional, cell-based
Summary of the method: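 HL-60 cells (0.8 × 10⁶/mL) in RPMI-1640 with 10% FBS were pretreated 30 min with compound (0.4–100 μM). PMA (100 ng/mL) was then added for 30 min, followed by DCFH-DA (5 μg/mL) for 15 min. DCF fluorescence read at Ex 485 / Em 530 nm and compared with vehicle control. Trolox served as positive control.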

[15] = Inhibition of NFkappaB signaling pathway in human HeLa cells assessed as inhibition of PMA induced luciferase treated 30 mins before induction; assay type: cell-based; summary of the method: as §1
[16] = Inhibition of Wnt signaling pathway in human HeLa cells assessed as inhibition of Wnt3a induced luciferase treated 30 mins before induction; assay type: cell-based; summary of the method: as §1
[17] = Inhibition of Hedgehog signaling pathway in human HeLa cells assessed as inhibition of PMA induced luciferase at 100 uM treated 30 mins before induction; assay type: cell-based; summary of the method: as §1
[18] = Inhibition of E2F signaling pathway in human HeLa cells assessed as inhibition of PMA induced luciferase at 100 uM treated 30 mins before induction; assay type: cell-based; summary of the method: as §1
SK-MEL = assay: Cytotoxicity against human SK-MEL cells assessed as growth inhibition measured after 48 hrs by Neutral Red dye assay
KB = assay: Cytotoxicity against human KB cells assessed as growth inhibition measured at 100 uM after 48 hrs by Neutral Red dye assay
[19] = target: Forkhead box protein O1 (Homo sapiens) (UniProt Q12778); assay: Inhibition of FoxO signaling pathway in human HeLa cells assessed as inhibition of luciferase at 100 uM […]; assay type: cell-based
Sequence of Forkhead box protein O1 (Homo sapiens) (Q12778 whole entry): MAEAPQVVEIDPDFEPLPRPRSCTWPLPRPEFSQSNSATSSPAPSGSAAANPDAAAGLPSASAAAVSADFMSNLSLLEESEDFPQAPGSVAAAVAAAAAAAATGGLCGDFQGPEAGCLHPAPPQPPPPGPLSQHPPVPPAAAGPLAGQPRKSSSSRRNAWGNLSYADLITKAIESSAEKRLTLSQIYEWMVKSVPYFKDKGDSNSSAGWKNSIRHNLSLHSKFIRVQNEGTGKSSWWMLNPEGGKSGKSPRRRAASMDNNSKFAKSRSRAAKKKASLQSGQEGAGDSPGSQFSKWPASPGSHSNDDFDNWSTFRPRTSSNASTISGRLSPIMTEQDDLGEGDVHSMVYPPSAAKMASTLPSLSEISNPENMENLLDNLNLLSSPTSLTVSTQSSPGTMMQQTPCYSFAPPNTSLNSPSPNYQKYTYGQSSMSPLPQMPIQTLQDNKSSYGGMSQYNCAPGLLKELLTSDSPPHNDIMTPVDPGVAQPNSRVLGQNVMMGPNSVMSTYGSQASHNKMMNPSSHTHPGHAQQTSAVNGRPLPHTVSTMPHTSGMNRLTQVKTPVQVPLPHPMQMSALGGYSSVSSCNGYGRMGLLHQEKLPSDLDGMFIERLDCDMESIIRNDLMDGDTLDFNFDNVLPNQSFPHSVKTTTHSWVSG

Sequence of Myc proto-oncogene protein (Homo sapiens) (P01106 whole entry): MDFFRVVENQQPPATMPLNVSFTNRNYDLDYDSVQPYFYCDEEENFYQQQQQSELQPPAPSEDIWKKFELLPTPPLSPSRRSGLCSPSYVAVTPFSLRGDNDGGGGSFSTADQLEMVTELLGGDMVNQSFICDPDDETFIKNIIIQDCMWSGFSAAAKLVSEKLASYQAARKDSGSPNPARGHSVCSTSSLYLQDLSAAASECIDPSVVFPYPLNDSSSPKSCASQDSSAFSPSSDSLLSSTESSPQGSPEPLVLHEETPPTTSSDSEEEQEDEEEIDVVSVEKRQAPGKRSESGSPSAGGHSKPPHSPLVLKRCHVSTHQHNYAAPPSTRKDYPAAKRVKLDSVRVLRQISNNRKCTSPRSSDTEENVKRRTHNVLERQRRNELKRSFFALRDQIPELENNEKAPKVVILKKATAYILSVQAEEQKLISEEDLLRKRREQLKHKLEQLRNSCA

Structure (SMILES): COc1cc(/C=C/c2ccc(OC)c(OC)c2)cc(OC)c1 [(E)-3,4,3',5'-TETRAMETHOXYSTILBENE]
- pIC50 (HL-60 [1]): 4.48
- MED [2]: 80 µM
- inhibition [3]: < 40%
- inhibition [4]: < 40%
- MED (HeLa [5]): 77 µM
- inhibition [6]: inactive
- inhibition at 100 µM (HeLa [7]): < 40%
- growth inhibition (GI) (LLC-PK1): Not Active
- inhibition [8]: < 40%
- pIC50 [9]: 4.10
- pIC50 (HeLa [10]): 4.00
- growth inhibition (GI) (SK-OV-3): inactive
- MED [11]: 100 µM
- growth inhibition (GI) (BT-549): inactive
- growth inhibition (GI) (Vero): Not Active
- inhibition [12]: < 40%
- pIC50 (HeLa [13]): 5.10
- pIC50 (HL-60 [14]): 4.48
- pIC50 [15]: 4.05
- pIC50 [16]: 4.10
- inhibition [17]: < 40%
- inhibition [18]: < 40%
- pIC50 (SK-MEL): 4.22
- growth inhibition (GI) (KB): inactive
- inhibition [19]: < 40%
